NadD inh: inhibitors of Staphylococcus aureus NadD | purified NadD enzyme, colorimetric absorbance read-out | inhibition, % at 20 µM | 360,000 compounds, 0.78% hits; in the data active = inhibition above about 26%
ABHD5 PLIN5 PPI: blocks binding of human ABHD5 to perilipin-5 | Split G. princeps luciferase complementation, luminescence, 4 h | 360,000 compounds, 0.78% hits | inhibition, % at 4 µM | Q00G26+Q8WTS1;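 active = inhibition above the mean inhibition across every tested compound plus 3 SD, cut at about 22% in these data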;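 also: 0% = DMSO only wells and the 100% control is not disclosed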
GRK2 aptamer HTS: human GRK2 inhibition via aptamer displacement. 330,000 compounds, 0.59% hits. inhibition of aptamer binding, % at 10 µM. AID 488847. bead flow cytometry, FAM-aptamer displacement from GRK2;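 active = inhibition of aptamer binding above 40%, roughly 3 SD of noise, on plates passing a quality check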;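 also: median bead fluorescence of bound FAM aptamer so fluorescent compounds give negative values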
Beta2AR agonist: human beta-2 adrenergic receptor agonism by FAP. 340,000 compounds, 0.43% hits. response, % (test concentration not listed). P07550. Am2.2-beta2AR cells, FAP receptor internalization, flow cytometry;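 active = response above a set limit, near 3 SD of response in nonfluorescent compounds, cut at about 42% in these data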
Target sequence (P07550 whole entry, looked up): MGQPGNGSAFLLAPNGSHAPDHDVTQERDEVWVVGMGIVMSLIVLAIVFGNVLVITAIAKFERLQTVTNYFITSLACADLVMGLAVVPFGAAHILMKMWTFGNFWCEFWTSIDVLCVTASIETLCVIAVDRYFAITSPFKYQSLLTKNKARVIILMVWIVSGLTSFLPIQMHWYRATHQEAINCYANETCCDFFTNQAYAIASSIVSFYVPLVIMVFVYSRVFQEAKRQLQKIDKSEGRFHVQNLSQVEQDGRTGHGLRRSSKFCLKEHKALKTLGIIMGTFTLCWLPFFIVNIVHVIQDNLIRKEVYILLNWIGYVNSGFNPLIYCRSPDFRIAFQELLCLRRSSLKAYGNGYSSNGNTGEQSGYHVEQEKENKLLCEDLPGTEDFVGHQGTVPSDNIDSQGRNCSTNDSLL
SENP1 inh: SENP1 (human) catalytic domain inhibition. Q9P0U3. recombinant SENP1 catalytic domain, CyPet-SUMO1-YPet FRET cleavage. inhibition, % at 10 µM. 360,000 compounds, 0.21% hits. AID 624204;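 active = inhibition at least 30% at 10 µM, raw YFP signal under a set limit, fluorescence ratio 0.5 to 1.5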;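 also: 0% = enzyme with DMSO and 100% = no enzyme wells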
Target sequence (Q9P0U3 419-644 limits assumed): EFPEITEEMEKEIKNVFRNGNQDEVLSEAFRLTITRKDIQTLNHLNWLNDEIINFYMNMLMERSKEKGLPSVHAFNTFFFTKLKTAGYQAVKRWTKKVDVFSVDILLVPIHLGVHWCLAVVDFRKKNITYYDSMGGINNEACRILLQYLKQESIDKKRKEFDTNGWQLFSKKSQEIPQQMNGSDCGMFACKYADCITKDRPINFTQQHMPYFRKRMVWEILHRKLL
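Controls: no-enzyme wells low, DMSO-plus-enzyme wells high control. Test system: human recombinant His6-tagged SENP1 catalytic domain enzyme. Reagent: SFCypet-SUMO1-SFYpet FRET protein substrate, 25 nM final. Doses: one dose per compound, 10 µM, 0.5% DMSO. Detection: FRET, CFP and YFP emission. Timing: 50 min reaction at room temperature.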
ABHD5 PLIN5 conf: ABHD5-PLIN5 interaction inhibition, confirmed; 2,200 compounds, 67% hits; inhibition, % at 4 µM; biochemical ABHD5-PLIN5 interaction, luminescence; shares compounds with ABHD5 PLIN5 PPI; in the data active = inhibition above about 23%;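 also: 0% = DMSO vehicle wells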
HNF4 counter: counter-screen for ABHD5-PLIN5 inhibitors: HNF4 split-luciferase; 2,200 compounds, 77% hits; HNF4 dimerization, luminescence, biochemical; shares compounds with ABHD5 PLIN5 PPI; inhibition, % at 4 µM;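 active = mean inhibition across replicate wells exceeding the computed hit threshold, cut at about 13% in these data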;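 also: light from luciferase halves that rejoin when HNF4 fusion proteins dimerize; 0% = DMSO only wells and the 100% control is not given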
NadD inh conf: NadD (S. aureus) inhibition, single concentration confirmation; inhibition, % at 20 µM; 2,000 compounds, 13% hits; shares compounds with NadD inh; purified S. aureus NadD, colorimetric enzyme assay; in the data active = inhibition mostly above about 42%, no sharp cut-off; inactive = mostly below about 42%
SENP1 conf: SENP1 (human) inhibition, single concentration confirmation; inhibition, % at 10 µM; 520 compounds, 34% hits; shares compounds with SENP1 inh; recombinant SENP1, CyPet-SUMO1-YPet FRET cleavage; AID 651678; in the data active = inhibition mostly above about 35%, no sharp cut-off; inactive = mostly below about 32%;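 also: 0% = enzyme with DMSO and 100% = no enzyme control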
SENP1 kin conf: confirmation of human SENP1 SUMO protease inhibitors, kinetic. inhibition, % at 10 µM. shares compounds with SENP1 inh. 520 compounds, 26% hits. recombinant SENP1, CyPet-SUMO1-YPet FRET kinetic cleavage; in the data active = inhibition mostly above about 32%, no sharp cut-off; inactive = mostly below about 29%;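 also: 0% = DMSO with enzyme and 100% = no enzyme substrate only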
An asterisk follows results filed as active; / = not tested or not shown. Only some compounds are listed: those with a hit (about 2.5% of all), similar ones and a draw of the others.

SMILES | NadD inh | ABHD5 PLIN5 PPI | GRK2 aptamer HTS | Beta2AR agonist | SENP1 inh | others
Cc1cccc(C)c1-n1nnnc1C(CCc1ccccc1)N1CCC(n2c(=O)[nH]c3ccccc32)CC1 (centres undefined) | 30* | 1 | / | / | 4 | NadD inh conf=1
Cc1ccc(-n2c(O)c(C=Nc3ccc(S(N)(=O)=O)cc3)c(=O)[nH]c2=O)cc1 | 5 | 7 | 2 | 2 | 1
COc1ccc(CN2C(=O)NC(=O)/C(=C\c3ccco3)C2=O)cc1 | 19 | -8 | 38 | 26 | -12
COc1cccc(C2(O)CCN(Cc3ccncc3)CC2)c1 | -5 | 6 | 2 | 3 | -2
CCN(CC)c1ccc(/C=C/[N+](=O)[O-])cc1 | -2 | 54* | 0 | 63* | 32* | ABHD5 PLIN5 conf=96*;HNF4 counter=96*
C=C1[C@H]2CC[C@H]3[C@]4(C)C[C@H](O[C@H]5O[C@H](CO)[C@@H](OS(=O)(=O)O)[C@H](OS(=O)(=O)O)[C@H]5OC(=O)CC(C)C)C[C@@H](C(=O)O)[C@H]4CC[C@]3(C2)[C@H]1O | 2 | 1 | 3 | 1 | 0
COC(=O)C1=C(c2ccc(OC(F)(F)F)cc2)C[C@@H]2CC[C@H]1N2C(=O)NCCOc1ccc(OC)cc1 | -2 | 0 | 0 | 2 | -1
Cc1cc(C)c(Cn2c(C(=O)O)c(C=O)c3ccccc32)c(C)c1 | -7 | -4 | 0 | 5 | 97* | SENP1 conf=77*;SENP1 kin conf=51*
COC(=O)C1=C(c2ccc(OC)c(OC)c2)C[C@@H]2CC[C@H]1N2C(=O)NCc1ccco1 | -8 | 3 | 2 | 10 | 1
C=CCN1C(=O)/C(=C/c2ccc(N3CCOCC3)o2)C(=O)NC1=S | -3 | 9 | 2 | 1 | 40* | SENP1 conf=31;SENP1 kin conf=24
C[C@H]1CCC/C=C/[C@@H]2C[C@H](O)C[C@H]2[C@H](O)/C=C/C(=O)O1 | -4 | -2 | 0 | 34 | 0
Cn1c(O)c(/C=C2\C=Nc3ccccc32)c(=O)n(C)c1=O | -2 | 35* | 1 | -3 | 54* | ABHD5 PLIN5 conf=7;HNF4 counter=17*;SENP1 conf=4;SENP1 kin conf=8
CN1C(=O)C(=Cc2ccc(N3CCOCC3)c([N+](=O)[O-])c2)C(=O)N(C)C1=O | / | / | 8 | / | /
O=c1[nH]c(=S)[nH]c(O)c1N=Nc1ccc(S(=O)(=O)N2CCc3ccccc32)cc1 | 49* | -16 | 0 | -8 | -1 | NadD inh conf=70*
CC(Cc1ccc(O)cc1)NCC(O)c1cc(O)cc(O)c1 (centres undefined) | 0 | -1 | 4 | / | -2
COc1ccc(OC)c(-n2c(O)c(/C=C3\C(C)=Nc4ccccc43)c(=O)[nH]c2=O)c1 | 1 | 7 | 1 | 10 | 82* | SENP1 conf=10;SENP1 kin conf=12
CCN1C(=O)CC(c2cccnc2)=Nc2ccccc21 | -4 | -6 | 3 | -14 | 0
COc1ccc(CCN)cc1O | -4 | 5 | 0 | -7 | -7
c1ccc2c(CN3CCN(C4CCCCC4)CC3)c[nH]c2c1 | 38* | 4 | 0 | 15 | -10 | NadD inh conf=-19
COc1cc2c(cc1OC)-c1c3c(cc4c1[C@@H](C2)N(C)CC4)OCO3 | 12 | 3 | 2 | 3 | -1
COc1ccc(OC)c(-n2c(O)c(C=NCCN3CCNCC3)c(=O)[nH]c2=S)c1 | -6 | 7 | 0 | -13 | -2
CC(C)CCn1c(=O)c(C(=O)Nc2ccccc2S(N)(=O)=O)c(O)c2ccccc21 | 49* | -2 | 0 | -5 | 0 | NadD inh conf=23
COc1ccc2nc(-c3ccc(CN4CCC(n5c(=O)[nH]c6ccccc65)CC4)cc3)c(-c3ccccc3)nc2c1 | 37* | 9 | / | / | -4 | NadD inh conf=20
O=C1CC(=O)N(c2ccccc2F)C(=O)N1 | -6 | 23* | 0 | -5 | -3 | ABHD5 PLIN5 conf=12;HNF4 counter=70*
CC(=O)c1ccc2c(c1)C1C(Cl)C(Sc3ccccc3[N+](=O)[O-])CC1C(C(=O)O)N2 (centres undefined) | 22 | -1 | 5 | 14 | 1
SMILES | NadD inh | ABHD5 PLIN5 PPI | GRK2 aptamer HTS | Beta2AR agonist | SENP1 inh | others
Nc1c(C(=O)NCc2ccco2)c2nc3ccccc3nc2n1Cc1ccccc1 | 17 | 25* | 3 | 8 | -25 | ABHD5 PLIN5 conf=35*;HNF4 counter=36*
[N-]=[N+]=NCCN1CCC(O)CCC1=O (centres undefined) | 1 | 5 | 0 | -5 | -2
C=CCN1C(=O)NC(=O)/C(=C\c2ccc(-c3ccccc3[N+](=O)[O-])o2)C1=O | 23 | 40* | 4 | 6 | 0 | ABHD5 PLIN5 conf=84*;HNF4 counter=82*
CNS(=O)(=O)c1ccc(N=Cc2c(O)n(-c3ccc(C)cc3)c(=O)[nH]c2=O)cc1 | -5 | 28* | 0 | -4 | 3 | ABHD5 PLIN5 conf=10;HNF4 counter=37*
COc1cc2c(cc1O)C[C@H]1NCCc3cc4c(c-2c31)OCO4 | 34* | -2 | 9 | 4 | -59 | NadD inh conf=34
Cc1c(NP(=S)(C(C)(C)C)C(C)(C)C)c(=O)n(-c2ccccc2)n1C | 2 | -1 | 0 | 0 | 0
CCOC(=O)[C@@H]1[C@H]2COc3ccc(Br)cc3[C@@H]2N2C(=O)N(c3cccc(C)c3)C(=O)[C@]12C | -6 | -11 | 4 | -4 | 1
CC[C@H]1CN2CCC1C[C@H]2[C@H](O)c1ccnc2ccc(OC)cc12 (some centres undefined) | 48* | 6 | 0 | 7 | -1 | NadD inh conf=-16
Cc1nn(Cc2ccccc2Cl)c(Cl)c1C(=O)O | 7 | -5 | 1 | 4 | 0
O=C(Cc1cc(=O)oc2cc(O)ccc12)NN=Cc1ccc(N(CCCl)CCCl)cc1 | 54* | -4 | / | 3 | -70 | NadD inh conf=49*
NNC(=O)c1nc[nH]c1C(=O)Nc1ccc(Cl)cc1C(=O)c1ccccc1 | 48* | 9 | 0 | 4 | 0 | NadD inh conf=24
COc1ccccc1N1CCN(Cc2ccccc2Cl)CC1 | 7 | -6 | 0 | 3 | 35* | SENP1 conf=-4;SENP1 kin conf=2
